Test results published in PMC5508980 (Molecular nutrition & food research, 2017).

Assays:
Class IIb HDAC = assay: HDAC activity assay, class IIb substrate, bovine heart tissue lysate; assay type: biochemical; conditions: 2 hours treatment
Summary of the method: (§1)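 Bovine heart lysate prepared in PBS pH 7.4 with 0.5% Triton X-100, 300 mM NaCl and protease/phosphatase inhibitors, then clarified; 30 µg protein/well in PBS. Test compound at semi-log increasing concentrations for 2 h, then class-specific AMC-acyl-lysine substrate (1 mM DMSO stock) for 2 h at 37 °C.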

recombinant HDAC6 = molecular target: T1, recombinant HDAC6 (Homo sapiens, UniProt Q9UBN7); assay: Recombinant HDAC activity assay; assay type: biochemical; conditions: 2 h, read-out: % HDAC activity, Class IIb HDACs, 6
T1 sequence (Q9UBN7 1-1215): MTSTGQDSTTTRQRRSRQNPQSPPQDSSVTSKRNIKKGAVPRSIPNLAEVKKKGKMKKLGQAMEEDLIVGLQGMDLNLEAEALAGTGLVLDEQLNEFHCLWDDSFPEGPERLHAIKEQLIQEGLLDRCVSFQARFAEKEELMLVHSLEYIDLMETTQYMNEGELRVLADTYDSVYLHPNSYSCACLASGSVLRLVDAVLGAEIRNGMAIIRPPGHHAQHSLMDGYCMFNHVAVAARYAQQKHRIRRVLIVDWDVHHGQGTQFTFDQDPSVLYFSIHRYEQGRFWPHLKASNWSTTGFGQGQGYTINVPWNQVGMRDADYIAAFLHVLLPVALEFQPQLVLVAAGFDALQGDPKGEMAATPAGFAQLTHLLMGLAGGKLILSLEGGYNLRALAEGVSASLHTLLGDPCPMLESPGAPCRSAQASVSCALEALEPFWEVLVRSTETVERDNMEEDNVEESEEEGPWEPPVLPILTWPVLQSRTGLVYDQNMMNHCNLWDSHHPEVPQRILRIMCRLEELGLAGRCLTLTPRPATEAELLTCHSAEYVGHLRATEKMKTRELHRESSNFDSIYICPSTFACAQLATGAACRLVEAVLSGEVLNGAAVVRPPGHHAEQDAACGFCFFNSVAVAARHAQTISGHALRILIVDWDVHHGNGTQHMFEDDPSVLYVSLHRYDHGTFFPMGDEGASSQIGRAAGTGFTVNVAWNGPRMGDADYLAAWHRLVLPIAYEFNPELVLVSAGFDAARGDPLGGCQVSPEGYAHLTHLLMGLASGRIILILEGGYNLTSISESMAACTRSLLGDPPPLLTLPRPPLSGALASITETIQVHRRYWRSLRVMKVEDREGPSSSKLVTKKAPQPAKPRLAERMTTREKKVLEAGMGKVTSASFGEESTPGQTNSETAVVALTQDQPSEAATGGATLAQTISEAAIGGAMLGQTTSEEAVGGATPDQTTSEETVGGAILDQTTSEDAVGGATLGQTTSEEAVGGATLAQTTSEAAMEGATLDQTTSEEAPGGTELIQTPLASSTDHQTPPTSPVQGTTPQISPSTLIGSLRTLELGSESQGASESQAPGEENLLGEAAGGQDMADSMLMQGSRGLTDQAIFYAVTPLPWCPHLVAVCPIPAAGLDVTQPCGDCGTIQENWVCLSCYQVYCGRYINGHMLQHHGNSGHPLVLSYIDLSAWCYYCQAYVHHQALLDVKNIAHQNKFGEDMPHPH

recombinant HDAC7 = molecular target: T2, recombinant HDAC7 (Homo sapiens, UniProt Q8WUI4); assay: Recombinant HDAC activity assay; assay type: biochemical; conditions: recombinant protein incubated with 50 µM compound, 2 hrs
T2 sequence (Q8WUI4 1-952): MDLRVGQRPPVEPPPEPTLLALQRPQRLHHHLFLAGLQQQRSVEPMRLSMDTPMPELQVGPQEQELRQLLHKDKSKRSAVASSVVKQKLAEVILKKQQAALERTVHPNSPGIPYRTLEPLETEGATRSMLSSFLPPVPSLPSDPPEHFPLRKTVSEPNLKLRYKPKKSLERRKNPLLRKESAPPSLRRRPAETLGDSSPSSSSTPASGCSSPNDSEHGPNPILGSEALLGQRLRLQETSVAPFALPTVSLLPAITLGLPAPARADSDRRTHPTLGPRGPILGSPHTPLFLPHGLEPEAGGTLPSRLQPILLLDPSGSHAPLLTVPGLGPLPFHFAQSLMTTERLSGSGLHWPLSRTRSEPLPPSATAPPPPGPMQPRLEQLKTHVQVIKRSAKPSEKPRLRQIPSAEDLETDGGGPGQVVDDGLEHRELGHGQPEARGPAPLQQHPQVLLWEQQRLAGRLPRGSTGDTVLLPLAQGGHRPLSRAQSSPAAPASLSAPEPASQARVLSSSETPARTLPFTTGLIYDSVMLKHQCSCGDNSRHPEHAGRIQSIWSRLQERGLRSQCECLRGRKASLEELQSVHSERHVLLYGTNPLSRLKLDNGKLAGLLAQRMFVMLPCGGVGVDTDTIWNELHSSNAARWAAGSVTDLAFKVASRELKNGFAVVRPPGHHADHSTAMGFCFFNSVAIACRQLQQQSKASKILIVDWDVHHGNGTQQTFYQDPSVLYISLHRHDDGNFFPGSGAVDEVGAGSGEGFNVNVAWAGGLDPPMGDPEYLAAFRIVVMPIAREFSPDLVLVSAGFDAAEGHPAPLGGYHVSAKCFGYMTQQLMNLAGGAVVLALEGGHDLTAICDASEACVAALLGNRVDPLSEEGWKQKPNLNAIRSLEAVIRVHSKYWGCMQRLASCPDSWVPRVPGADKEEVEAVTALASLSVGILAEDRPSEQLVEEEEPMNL

recombinant HDAC1 = recombinant HDAC1 (Homo sapiens, UniProt Q13547); assay: Recombinant HDAC activity assay; assay type: biochemical; conditions: for remaining activity at 50 µM: 2 h, read-out: % HDAC activity, Class I HDACs, 1
recombinant HDAC1, sequence (Q13547 whole entry): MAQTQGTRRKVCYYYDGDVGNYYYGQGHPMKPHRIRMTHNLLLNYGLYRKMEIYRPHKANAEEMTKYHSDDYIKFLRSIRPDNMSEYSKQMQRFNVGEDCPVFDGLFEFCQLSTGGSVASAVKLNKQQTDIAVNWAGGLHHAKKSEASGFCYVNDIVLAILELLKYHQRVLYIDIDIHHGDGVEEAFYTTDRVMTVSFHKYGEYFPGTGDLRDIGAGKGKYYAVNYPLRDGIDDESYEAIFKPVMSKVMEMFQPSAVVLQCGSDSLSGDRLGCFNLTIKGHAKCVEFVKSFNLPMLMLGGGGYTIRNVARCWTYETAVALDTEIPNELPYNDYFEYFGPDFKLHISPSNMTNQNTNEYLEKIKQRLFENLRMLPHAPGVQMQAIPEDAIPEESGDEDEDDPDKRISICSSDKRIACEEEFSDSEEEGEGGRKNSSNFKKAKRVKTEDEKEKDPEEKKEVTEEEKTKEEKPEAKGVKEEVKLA

recombinant HDAC2 = recombinant HDAC2 (Homo sapiens, UniProt Q92769); assay: Recombinant HDAC activity assay; assay type: biochemical
recombinant HDAC2, sequence (Q92769 whole entry): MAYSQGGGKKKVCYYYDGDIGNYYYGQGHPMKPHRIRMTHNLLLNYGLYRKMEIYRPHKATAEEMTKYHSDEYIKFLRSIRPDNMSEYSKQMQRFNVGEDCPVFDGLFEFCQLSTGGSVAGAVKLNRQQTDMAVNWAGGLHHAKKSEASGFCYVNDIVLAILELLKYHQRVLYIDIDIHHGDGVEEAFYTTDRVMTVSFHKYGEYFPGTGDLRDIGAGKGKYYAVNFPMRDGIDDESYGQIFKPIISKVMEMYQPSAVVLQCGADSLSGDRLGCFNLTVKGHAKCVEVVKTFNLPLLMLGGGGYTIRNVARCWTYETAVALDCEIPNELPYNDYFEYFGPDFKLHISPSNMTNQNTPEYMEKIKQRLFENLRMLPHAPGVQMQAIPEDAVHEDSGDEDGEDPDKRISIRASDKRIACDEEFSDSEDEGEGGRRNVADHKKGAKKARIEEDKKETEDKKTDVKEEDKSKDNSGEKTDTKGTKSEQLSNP

Class I HDAC = assay: HDAC activity assay, class I substrate, bovine heart tissue lysate; assay type: biochemical; conditions: 2 hours treatment
Summary of the method: as §1

recombinant HDAC8 = molecular target: T3, recombinant HDAC8 (Homo sapiens, UniProt Q9BY41); assay: Recombinant HDAC activity assay; assay type: biochemical; conditions: for remaining activity at 50 µM: 2 h, read-out: % HDAC activity, Class I HDACs, 8
T3 sequence (Q9BY41 1-377): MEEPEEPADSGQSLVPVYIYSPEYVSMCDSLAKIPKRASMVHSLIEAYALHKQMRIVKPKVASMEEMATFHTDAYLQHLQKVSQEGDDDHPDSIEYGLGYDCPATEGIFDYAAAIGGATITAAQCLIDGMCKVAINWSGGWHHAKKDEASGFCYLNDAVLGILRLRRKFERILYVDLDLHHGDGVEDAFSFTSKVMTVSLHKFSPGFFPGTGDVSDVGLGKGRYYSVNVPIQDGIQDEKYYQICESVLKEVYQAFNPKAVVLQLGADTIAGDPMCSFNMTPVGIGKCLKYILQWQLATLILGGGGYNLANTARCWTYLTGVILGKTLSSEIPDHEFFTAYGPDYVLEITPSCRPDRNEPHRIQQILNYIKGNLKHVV

recombinant HDAC3 = recombinant HDAC3 (Homo sapiens, UniProt O15379); assay: Recombinant HDAC activity assay; assay type: biochemical; conditions: for remaining activity at 50 µM: 2 h, read-out: % HDAC activity, Class I HDACs, 3
recombinant HDAC3, sequence (O15379 whole entry): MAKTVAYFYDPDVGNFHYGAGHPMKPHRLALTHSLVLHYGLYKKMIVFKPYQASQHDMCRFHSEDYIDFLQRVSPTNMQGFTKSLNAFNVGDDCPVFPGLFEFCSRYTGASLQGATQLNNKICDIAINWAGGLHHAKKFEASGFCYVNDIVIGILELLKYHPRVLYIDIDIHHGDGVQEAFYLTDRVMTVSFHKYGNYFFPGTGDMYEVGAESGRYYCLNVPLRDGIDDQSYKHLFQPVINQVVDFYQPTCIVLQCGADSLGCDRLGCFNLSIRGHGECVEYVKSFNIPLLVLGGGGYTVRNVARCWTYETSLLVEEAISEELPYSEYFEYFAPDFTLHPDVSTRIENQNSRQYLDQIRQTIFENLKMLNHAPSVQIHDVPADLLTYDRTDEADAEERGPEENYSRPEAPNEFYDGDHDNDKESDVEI
recombinant HDAC3, sequence (Q9Y618 395-489 partner limits assumed): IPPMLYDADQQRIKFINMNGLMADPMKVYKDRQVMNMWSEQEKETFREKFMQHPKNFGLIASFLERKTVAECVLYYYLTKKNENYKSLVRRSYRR

[1] = test system: HDAC activity in bovine cardiac tissue; assay: Natural product library screen with class-selective HDAC substrates; assay type: biochemical; conditions: 2 hours treatment
Summary of the method: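 The screen covered 131 natural compounds against bovine cardiac tissue lysate at 30 µg protein/well in PBS (pH 7.4 lysis buffer with Triton X-100 and NaCl). Test compound for 2 h, then separate class I, IIa or IIb fluorogenic acyl-lysine-AMC substrates for 2 h at 37 °C. Developer (Triton X-100, 3 µM TSA, 0.75 mg/ml trypsin) for 20 min; fluorescence read at 360/460 nm.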

recombinant HDAC10 = molecular target: T4, recombinant HDAC10 (Homo sapiens, UniProt Q969S8); assay: Recombinant HDAC activity assay; assay type: biochemical; conditions: 2 h, read-out: % HDAC activity, Class IIb HDACs, 10
T4 sequence (Q969S8 1-669): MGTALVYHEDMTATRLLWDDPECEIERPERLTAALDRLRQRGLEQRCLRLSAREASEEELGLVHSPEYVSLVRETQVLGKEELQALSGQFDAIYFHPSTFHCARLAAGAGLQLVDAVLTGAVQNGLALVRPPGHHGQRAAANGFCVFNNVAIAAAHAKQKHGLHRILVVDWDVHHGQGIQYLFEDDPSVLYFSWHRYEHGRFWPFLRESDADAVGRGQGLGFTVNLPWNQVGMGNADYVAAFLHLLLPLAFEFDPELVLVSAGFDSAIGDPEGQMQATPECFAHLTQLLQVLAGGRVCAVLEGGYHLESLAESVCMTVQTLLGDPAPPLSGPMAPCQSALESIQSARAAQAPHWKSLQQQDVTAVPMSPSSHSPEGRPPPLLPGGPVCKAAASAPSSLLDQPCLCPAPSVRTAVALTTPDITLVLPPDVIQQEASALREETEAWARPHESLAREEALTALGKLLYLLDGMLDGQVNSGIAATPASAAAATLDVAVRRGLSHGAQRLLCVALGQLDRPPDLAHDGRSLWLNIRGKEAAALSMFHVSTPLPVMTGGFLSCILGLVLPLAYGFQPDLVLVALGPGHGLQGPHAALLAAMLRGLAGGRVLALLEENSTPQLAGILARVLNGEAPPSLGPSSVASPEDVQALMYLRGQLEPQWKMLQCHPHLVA

recombinant HDAC4 = recombinant HDAC4 (Homo sapiens, UniProt P56524); assay: Recombinant HDAC activity assay; assay type: biochemical; conditions: 2 h, read-out: % HDAC activity, Class IIa HDACs, 4
recombinant HDAC4, sequence (P56524 whole entry): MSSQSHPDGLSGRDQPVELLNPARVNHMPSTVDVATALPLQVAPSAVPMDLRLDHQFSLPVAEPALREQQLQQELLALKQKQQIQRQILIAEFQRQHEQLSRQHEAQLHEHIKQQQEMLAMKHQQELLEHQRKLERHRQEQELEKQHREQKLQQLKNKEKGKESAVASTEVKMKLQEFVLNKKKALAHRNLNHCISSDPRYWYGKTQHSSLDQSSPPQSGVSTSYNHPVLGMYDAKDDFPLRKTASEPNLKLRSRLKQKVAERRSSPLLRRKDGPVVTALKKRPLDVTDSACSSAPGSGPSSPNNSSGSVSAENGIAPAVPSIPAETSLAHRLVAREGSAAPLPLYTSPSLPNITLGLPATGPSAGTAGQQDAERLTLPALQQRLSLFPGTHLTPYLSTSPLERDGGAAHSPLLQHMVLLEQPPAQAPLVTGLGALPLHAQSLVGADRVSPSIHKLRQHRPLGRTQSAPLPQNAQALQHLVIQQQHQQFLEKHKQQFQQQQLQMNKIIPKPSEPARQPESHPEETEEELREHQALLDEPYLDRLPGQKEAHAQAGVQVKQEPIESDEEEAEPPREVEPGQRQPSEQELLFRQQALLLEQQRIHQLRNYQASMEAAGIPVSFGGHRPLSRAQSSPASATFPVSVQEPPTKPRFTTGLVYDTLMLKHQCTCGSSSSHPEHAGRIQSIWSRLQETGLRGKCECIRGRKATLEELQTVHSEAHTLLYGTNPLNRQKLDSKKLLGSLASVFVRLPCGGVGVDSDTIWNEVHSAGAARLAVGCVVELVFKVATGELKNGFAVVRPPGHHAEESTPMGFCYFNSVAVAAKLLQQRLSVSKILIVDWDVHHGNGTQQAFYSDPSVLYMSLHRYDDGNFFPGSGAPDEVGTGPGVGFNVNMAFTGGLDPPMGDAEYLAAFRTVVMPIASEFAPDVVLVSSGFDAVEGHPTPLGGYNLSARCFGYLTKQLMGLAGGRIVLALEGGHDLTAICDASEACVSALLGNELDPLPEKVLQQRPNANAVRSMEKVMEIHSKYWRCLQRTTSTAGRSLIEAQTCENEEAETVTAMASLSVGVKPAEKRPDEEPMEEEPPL

recombinant HDAC5 = recombinant HDAC5 (Homo sapiens, UniProt Q9UQL6); assay: Recombinant HDAC activity assay; assay type: biochemical; conditions: 2 h, read-out: % HDAC activity, Class IIa HDACs, 5
recombinant HDAC5, sequence (Q9UQL6 whole entry): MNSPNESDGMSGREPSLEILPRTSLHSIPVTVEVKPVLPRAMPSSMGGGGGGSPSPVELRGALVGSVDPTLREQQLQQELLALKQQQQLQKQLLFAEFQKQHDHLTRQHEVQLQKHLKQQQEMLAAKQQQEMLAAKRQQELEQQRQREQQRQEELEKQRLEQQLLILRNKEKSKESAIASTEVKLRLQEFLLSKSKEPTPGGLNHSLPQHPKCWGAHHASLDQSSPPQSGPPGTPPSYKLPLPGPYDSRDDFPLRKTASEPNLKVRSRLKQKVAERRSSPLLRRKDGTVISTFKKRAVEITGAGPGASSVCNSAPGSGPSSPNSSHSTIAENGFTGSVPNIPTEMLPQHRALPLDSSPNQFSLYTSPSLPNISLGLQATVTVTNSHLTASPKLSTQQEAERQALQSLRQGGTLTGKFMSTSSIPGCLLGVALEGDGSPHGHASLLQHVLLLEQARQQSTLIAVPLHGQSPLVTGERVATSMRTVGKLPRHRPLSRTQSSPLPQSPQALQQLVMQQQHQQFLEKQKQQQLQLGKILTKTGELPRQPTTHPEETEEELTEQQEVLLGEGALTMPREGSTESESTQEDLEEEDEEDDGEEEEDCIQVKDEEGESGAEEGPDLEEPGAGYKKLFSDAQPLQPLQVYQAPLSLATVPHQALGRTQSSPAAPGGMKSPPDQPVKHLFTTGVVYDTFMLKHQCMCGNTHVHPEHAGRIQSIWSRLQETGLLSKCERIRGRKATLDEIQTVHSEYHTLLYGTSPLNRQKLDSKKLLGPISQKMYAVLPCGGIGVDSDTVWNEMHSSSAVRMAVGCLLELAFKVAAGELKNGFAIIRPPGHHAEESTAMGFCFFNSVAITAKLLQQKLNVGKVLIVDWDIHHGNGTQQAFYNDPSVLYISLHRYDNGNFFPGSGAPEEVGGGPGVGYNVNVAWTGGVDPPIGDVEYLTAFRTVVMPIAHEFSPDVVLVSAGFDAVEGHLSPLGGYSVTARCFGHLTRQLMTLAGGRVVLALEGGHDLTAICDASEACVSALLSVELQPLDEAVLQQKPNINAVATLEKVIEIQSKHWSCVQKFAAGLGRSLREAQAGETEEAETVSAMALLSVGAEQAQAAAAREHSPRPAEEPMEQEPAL

H9c2 cells = assay: Acetyl-H3K9/14 immunoblot of whole cell extract; assay type: cell-based, rat; conditions: H9c2 myocytes, 50 µM, 2 hours
Summary of the method: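 H9c2 cells were grown in DMEM with 10% FBS and treated at 90% confluence for 2 h with test compound or DMSO, with TSA as positive control. Washed in ice-cold PBS, lysed in PBS pH 7.4 with 0.5% Triton X-100 and 300 mM NaCl plus inhibitors, sonicated and clarified. SDS-PAGE, nitrocellulose, acetyl-H3K9/14 and total H3 antibodies, chemiluminescence; densitometry; ANOVA with Tukey.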

recombinant HDAC9 = recombinant HDAC9 (Homo sapiens, UniProt Q9UKV0); assay: Recombinant HDAC activity assay; assay type: biochemical; conditions: 2 h, read-out: % HDAC activity, Class IIa HDACs, 9
recombinant HDAC9, sequence (Q9UKV0 whole entry): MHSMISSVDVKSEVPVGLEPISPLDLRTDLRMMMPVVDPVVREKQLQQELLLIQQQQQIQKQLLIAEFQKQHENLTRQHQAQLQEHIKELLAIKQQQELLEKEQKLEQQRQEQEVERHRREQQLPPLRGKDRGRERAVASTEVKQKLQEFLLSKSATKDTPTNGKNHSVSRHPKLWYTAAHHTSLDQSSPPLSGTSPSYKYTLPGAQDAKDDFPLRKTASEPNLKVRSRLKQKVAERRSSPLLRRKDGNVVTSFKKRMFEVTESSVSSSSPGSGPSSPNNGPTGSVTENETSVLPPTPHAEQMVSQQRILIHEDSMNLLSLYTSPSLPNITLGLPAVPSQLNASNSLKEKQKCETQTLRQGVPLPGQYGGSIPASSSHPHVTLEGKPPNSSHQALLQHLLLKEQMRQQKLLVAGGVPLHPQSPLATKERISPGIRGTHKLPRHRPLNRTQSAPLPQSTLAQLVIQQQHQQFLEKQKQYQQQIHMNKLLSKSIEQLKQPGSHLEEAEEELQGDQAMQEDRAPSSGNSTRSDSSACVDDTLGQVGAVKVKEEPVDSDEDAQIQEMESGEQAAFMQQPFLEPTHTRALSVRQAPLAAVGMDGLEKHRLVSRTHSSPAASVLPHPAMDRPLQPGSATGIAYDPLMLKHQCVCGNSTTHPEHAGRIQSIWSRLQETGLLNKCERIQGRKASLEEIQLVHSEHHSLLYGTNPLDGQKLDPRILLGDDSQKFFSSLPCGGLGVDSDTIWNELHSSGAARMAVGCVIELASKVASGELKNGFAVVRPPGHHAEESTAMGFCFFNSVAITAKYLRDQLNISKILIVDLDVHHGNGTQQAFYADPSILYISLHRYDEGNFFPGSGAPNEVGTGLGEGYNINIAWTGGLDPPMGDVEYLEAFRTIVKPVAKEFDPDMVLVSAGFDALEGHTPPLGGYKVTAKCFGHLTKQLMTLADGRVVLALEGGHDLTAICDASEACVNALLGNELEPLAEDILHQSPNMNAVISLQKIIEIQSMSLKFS

Class IIa HDAC = assay: HDAC activity assay, class IIa substrate, bovine heart tissue lysate; assay type: biochemical; conditions: 2 hours treatment
Summary of the method: as §1

[2] = recombinant protein incubated with 50 µM compound, 2 hrs

Oc1cc2c(cc1O)[C@@H]1c3ccc(O)c(O)c3OC[C@]1(O)C2 [Hematoxylin]
class IIb HDAC activity, effect in words (Class IIb HDAC): targeted class IIb HDACs for inhibition | remaining activity at 50 µM (recombinant HDAC6): 81.8% | % HDAC activity, Class IIa HDACs, 7 (recombinant HDAC7): -

COc1cc2c(cc1OC)-c1cc3ccc(OC)c(OC)c3c[n+]1CC2 [Palmatine]
% HDAC activity, Class I HDACs, 1 (recombinant HDAC1; [2]): 44.8% | % HDAC activity, Class I HDACs, 2 (recombinant HDAC2; [2]): 17.5% | class I HDAC activity, effect in words (Class I HDAC): only inhibit class I HDAC activity | % HDAC activity, Class IIa HDACs, 7 (recombinant HDAC7): - | % HDAC activity, Class I HDACs, 8 (recombinant HDAC8; [2]): 40.9% | % HDAC activity, Class I HDACs, 3 (recombinant HDAC3; [2]): 47.1%

O=c1c(O)c(-c2ccc(O)c(O)c2)oc2cc(O)cc(O)c12 [Quercetin dihydrate]
catalytic HDAC activity across class I, IIa and IIb substrates, effect in words [1]: dose-dependent pan-HDAC inhibition | remaining activity at 50 µM (recombinant HDAC1): 72.7% | remaining activity at 50 µM (recombinant HDAC10): 68% | remaining activity at 50 µM (recombinant HDAC4): 89.8% | remaining activity at 50 µM (recombinant HDAC5): 78.2% | % HDAC activity, Class IIa HDACs, 7 (recombinant HDAC7): - | acetylation of histone 3 on lysine 9/14 (Ac-H3 K9/14) via immunoblot (H9c2 cells): increased | remaining activity at 50 µM (recombinant HDAC9): 70.8% | remaining activity at 50 µM (recombinant HDAC8): 64% | remaining activity at 50 µM (recombinant HDAC3): 63.6%

DPAH
class IIa HDAC activity, effect in words (Class IIa HDAC): only inhibited class IIa HDAC activity

Cc1cc2c(C(C)C)c(O)c(O)c(C=O)c2c(O)c1-c1c(C)cc2c(C(C)C)c(O)c(O)c(C=O)c2c1O [Gossypol]
catalytic HDAC activity across class I, IIa and IIb substrates, effect in words [1]: dose-dependent pan-HDAC inhibition | remaining activity at 50 µM (recombinant HDAC1): 42.6% | remaining activity at 50 µM (recombinant HDAC10): 42.6% | remaining activity at 50 µM (recombinant HDAC2; 2 h, read-out: % HDAC activity, Class I HDACs, 2): 15.1% | remaining activity at 50 µM (recombinant HDAC5): 51.5% | % HDAC activity, Class IIa HDACs, 7 (recombinant HDAC7): - | acetylation of histone 3 on lysine 9/14 (Ac-H3 K9/14) via immunoblot (H9c2 cells): increased | remaining activity at 50 µM (recombinant HDAC9): 44.5% | remaining activity at 50 µM (recombinant HDAC8): 40.7% | remaining activity at 50 µM (recombinant HDAC3): 42.1%
